Source: ChEMBL document CHEMBL1126277, “6-substituted decahydroisoquinoline-3-carboxylic acids as potent and selective conformationally constrained NMDA receptor antagonists” (J Med Chem, 1992)

Experiments:
[1] = test system: Mus musculus; test: Minimum effective dose measures the in vivo NMDA antagonist activity of compound and its ability to protect mice from lethality induced by 200 mg/kg ip injection of NMDA.; format: functional; conditions: route intraperitoneal; for MED: NMDA challenge 200 mg/kg, 200 mg/kg; for minimal effective dose: Mus musculus, ip, read-out: MED
Procedure, shortened: (§1)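 Mice were given the compound ip 30 min before an ip challenge of NMDA at 200 mg/kg, a dose lethal to ≥95% of animals. Survival was scored with five animals tested per dose. MED was taken as the lowest dose protecting >50% of animals, meaning at least three of five survived.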

[2] = In vitro inhibition of 40 uM NMDA induced depolarization in rat cortical slices.
[3] = molecular target: Glutamate NMDA receptor; test: Displacement of [3H]CGS-19,755 from glutamate recognition site of N-methyl-D-aspartate glutamate receptor complex; format: protein-complex assay, Rattus norvegicus
[4] = test system: Mus musculus; test: Minimum effective dose measures the in vivo N-methyl-D-aspartate glutamate receptor antagonist activity of compound and its ability to protect mice from lethality induced by 200 mg/kg ip injection of NMDA.; format: functional; conditions: route intraperitoneal, read-out: MED; procedure, shortened: as §1
[5] = molecular target: Glutamate NMDA receptor; test: In vitro compound's ability to displace [3H]-CGS-19,755 binding as a measure of its affinity for the glutamate recognition site on the NMDA receptor complex.; format: protein-complex assay

Work on `O=C(O)C1CC2C[C@@H](Cc3nnn[nH]3)CCC2CN1` (stereo in doubt; 32b) yielded an MED [1] of 40 mg/kg and an IC50 [2] of 4.8 µM.

For `O=C(O)[C@@H]1C[C@H]2CC(CP(=O)(O)O)CC[C@H]2N1` (stereo partly drawn), the IC50 [3] was > 10 µM, the minimal effective dose [4] was > 160 mg/kg and the IC50 [2] was > 100 µM.

In the case of `O=C(O)C1NCCC2CC(Cc3nnn[nH]3)CCC21` (stereo not drawn), the minimal effective dose [4] is reported as 160 mg/kg and the IC50 [2] is reported as 7.8 µM.

For `O=C(O)C1Cc2cc(Cc3nnn[nH]3)ccc2CN1` (stereo not drawn), the minimal effective dose [4] was > 160 mg/kg and the IC50 [2] was 36.6 µM.

With `O=C(O)C1CC2CC(Cc3nnn[nH]3)CCC2CN1` (stereo not drawn) the IC50 [3] was > 10 µM, the minimal effective dose [4] was > 160 mg/kg and the IC50 [2] was > 100 µM.

For `O=C(O)C1Cc2cc(CP(=O)(O)O)ccc2CN1` (stereo not drawn), the IC50 [3] was 13.8 µM, the minimal effective dose [4] was > 160 mg/kg and the IC50 [2] was 34.4 µM.

In the case of `O=C(O)[C@@H]1C[C@H]2CC(Cc3nnn[nH]3)CC[C@H]2N1` (stereo partly drawn), the IC50 [3] is reported as > 10 µM, the minimal effective dose [4] is reported as > 160 mg/kg and the IC50 [2] is reported as > 100 µM.

In the case of `O=C(O)C1CC2C[C@@H](Cc3nnn[nH]3)CCC2CN1` (stereo in doubt; 32a), the MED [1] is reported as 2.5 mg/kg and the IC50 [2] is reported as 1.39 µM.

With `O=C(O)C1CC2CC(CP(=O)(O)O)CCC2CN1` (stereo not drawn) the IC50 [3] was > 10 µM, the minimal effective dose [4] was > 160 mg/kg and the IC50 [2] was > 100 µM.

In the case of `O=C(O)[C@@H]1C[C@H](CP(=O)(O)O)CCN1` [SELFOTEL], the IC50 [2] is reported as 1.6 µM.

For `CN1CCC2(CCCC(CP(=O)(O)O)C2)CC1C(=O)O` (stereo not drawn), the minimal effective dose [1] was > 160 mg/kg and the IC50 [5] was > 10 µM.

`O=C(O)[C@H]1C[C@@H](Cc2nnn[nH]2)CCN1` gave a minimal effective dose [1] of 5 mg/kg and an IC50 [2] of 4.2 µM.
